Assay results taken from ChEMBL document CHEMBL3046702, “Herbicidal, plant growth inhibitory, and cytotoxic activities of bismuthines containing aromatic heterocycles” (J Agric Food Chem, 2003).
Activity calls are given as the source filed them. No cut-off for these calls is given here.

Legend:
Trifolium pratense [1] = experiment: Herbicidal activity against Trifolium pratense var. Kenland (red clover) assessed as inhibition of seed respiration during germination after 72 hr by polarographic analysis; assay type: functional, organism-based
In short: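 Red clover seeds were exposed to the bismuthines during germination, with respiration followed over the imbibition time. Values were taken at 72 h as the concentration giving 50% inhibition of seed respiration, using means of three experiments.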

Phaseolus vulgaris [2] = experiment: Herbicidal activity against Phaseolus vulgaris assessed as inhibition of mitochondrial oxygen uptake; assay type: functional, organism-based; conditions: read-out: I50
Lolium multiflorum [3] = experiment: Herbicidal activity against Lolium multiflorum var. Gulf (Italian ryegrass) assessed as inhibition of seed germination after 48 hr; assay type: functional, organism-based; conditions: read-out: I50
Artemia salina [4] = experiment: Toxicity in Artemia salina (brine shrimp) larvae assessed as mortality at 100 uM; assay type: organism-based; conditions: in vivo
In short: (§1)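 Brine shrimp lethality test on *Artemia salina* larvae, run across several concentrations up to a top level of 1000 µM. Mortality was scored at each concentration, and LC50 values in µM were derived from the concentration–mortality data.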

Artemia salina [5] = experiment: Toxicity in Artemia salina (brine shrimp) larvae assessed as mortality at 20 uM; assay type: organism-based; conditions: in vivo; in short: as §1
Phaseolus vulgaris [6] = experiment: Herbicidal activity against Phaseolus vulgaris assessed as inhibition of seed respiration during germination; assay type: functional, organism-based; conditions: read-out: I50
Artemia salina [7] = experiment: Toxicity in Artemia salina (brine shrimp) larvae assessed as mortality at 500 to 1000 uM; assay type: organism-based; conditions: in vivo; in short: as §1
Artemia salina [8] = experiment: Toxicity in Artemia salina (brine shrimp) larvae assessed as mortality at 200 uM; assay type: organism-based; conditions: in vivo; in short: as §1
Lactuca sativa [9] = experiment: Herbicidal activity against Lactuca sativa var.Roman (lettuce) assessed as inhibition of seed germination after 48 hr; assay type: functional, organism-based; conditions: read-out: I50
Artemia salina [10] = experiment: Toxicity in Artemia salina (brine shrimp) larvae assessed as mortality; assay type: organism-based; conditions: in vivo; in short: as §1
Trifolium pratense [11] = experiment: Herbicidal activity against Trifolium pratense var. Kenland (red clover) assessed as inhibition of seed germination after 48 hr; assay type: functional, organism-based; conditions: read-out: I50
Lactuca sativa [12] = experiment: Herbicidal activity against Lactuca sativa var.Roman (lettuce) seedlings assessed as seed germination rate at 3 uM after 48 hr relative to control; assay type: functional, organism-based
Lactuca sativa [13] = experiment: Herbicidal activity against Lactuca sativa var.Roman (lettuce) seedlings assessed as root length at 5 uM after 120 hr (reference value: 18 to 19 mm); assay type: functional, organism-based
Lolium multiflorum [14] = experiment: Herbicidal activity against Lolium multiflorum var. Gulf (Italian ryegrass) seedlings assessed as shoot length rate at 10 uM after 48 hr relative to control; assay type: functional, organism-based
In short: (§2)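 Italian ryegrass seedlings grown with 0, 0.5, 1, 3, 5, 7.5 or 10 µM of each bismuthine. Shoot and root lengths were measured at 48 h and expressed as a percentage of the average untreated control length.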

Lactuca sativa [15] = experiment: Herbicidal activity against Lactuca sativa var.Roman (lettuce) assessed as inhibition of seed germination at > 36.6 uM after 48 hr; assay type: functional, organism-based
Lolium multiflorum [16] = experiment: Herbicidal activity against Lolium multiflorum var. Gulf (Italian ryegrass) seedlings assessed as root length rate at 0.5 uM after 48 hr relative to control; assay type: functional, organism-based; in short: as §2
[17] = system: Radical scavenging activity; experiment: Antioxidant activity assessed as DPPH free radical scavenging activity at 5 to 100 uM after 30 min by TLC autographic assay; assay type: functional
Lactuca sativa [18] = experiment: Herbicidal activity against Lactuca sativa var.Roman (lettuce) seedlings assessed as seed germination rate at 0.5 uM after 48 hr relative to control; assay type: functional, organism-based
Lolium multiflorum [19] = experiment: Herbicidal activity against Lolium multiflorum var. Gulf (Italian ryegrass) seedlings assessed as shoot length rate at 3 uM after 48 hr relative to control; assay type: functional, organism-based; in short: as §2
Lactuca sativa [20] = experiment: Herbicidal activity against Lactuca sativa var.Roman (lettuce) seedlings assessed as seed germination rate at 5 uM after 48 hr relative to control; assay type: functional, organism-based
Lactuca sativa [21] = experiment: Herbicidal activity against Lactuca sativa var.Roman (lettuce) seedlings assessed as root length at 10 uM after 120 hr (reference value: 18 to 19 mm); assay type: functional, organism-based
Lactuca sativa [22] = experiment: Herbicidal activity against Lactuca sativa var.Roman (lettuce) seedlings assessed as root length at 75 uM after 120 hr (reference value: 18 to 19 mm); assay type: functional, organism-based
Lolium multiflorum [23] = experiment: Herbicidal activity against Lolium multiflorum var. Gulf (Italian ryegrass) seedlings assessed as root length rate at 3 uM after 48 hr relative to control; assay type: functional, organism-based; in short: as §2
Lactuca sativa [24] = experiment: Herbicidal activity against Lactuca sativa var.Roman (lettuce) seedlings assessed as shoot length at 75 uM after 120 hr (reference value: 27 to 31 mm); assay type: functional, organism-based
Lolium multiflorum [25] = experiment: Herbicidal activity against Lolium multiflorum var. Gulf (Italian ryegrass) seedlings assessed as root length rate at 1 uM after 48 hr relative to control; assay type: functional, organism-based; in short: as §2
Lactuca sativa [26] = experiment: Herbicidal activity against Lactuca sativa var.Roman (lettuce) seedlings assessed as root length at 25 uM after 120 hr (reference value: 18 to 19 mm); assay type: functional, organism-based
Lactuca sativa [27] = experiment: Herbicidal activity against Lactuca sativa var.Roman (lettuce) seedlings assessed as seed germination rate at 1 uM after 48 hr relative to control; assay type: functional, organism-based
Lolium multiflorum [28] = experiment: Herbicidal activity against Lolium multiflorum var. Gulf (Italian ryegrass) seedlings assessed as root length rate at 10 uM after 48 hr relative to control; assay type: functional, organism-based; in short: as §2
Lolium multiflorum [29] = experiment: Herbicidal activity against Lolium multiflorum var. Gulf (Italian ryegrass) seedlings assessed as shoot length rate at 5 uM after 48 hr relative to control; assay type: functional, organism-based; in short: as §2
Lactuca sativa [30] = experiment: Herbicidal activity against Lactuca sativa var.Roman (lettuce) seedlings assessed as root length at 50 uM after 120 hr (reference value: 18 to 19 mm); assay type: functional, organism-based
Lactuca sativa [31] = experiment: Herbicidal activity against Lactuca sativa var.Roman (lettuce) seedlings assessed as shoot length at 5 uM after 120 hr (reference value: 27 to 31 mm); assay type: functional, organism-based
[32] = system: Radical scavenging activity; experiment: Antioxidant activity assessed as DPPH free radical scavenging activity at 5 to 100 uM after 30 min by spectrophotometric analysis; assay type: functional
In short: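 DPPH reduction by the compounds was read spectrophotometrically at 517 nm after 30 min. 100% DMSO served as the blank and quercetin as the reference scavenger.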

Lactuca sativa [33] = experiment: Herbicidal activity against Lactuca sativa var.Roman (lettuce) seedlings assessed as seed germination rate at 7.5 uM after 48 hr relative to control; assay type: functional, organism-based
Lolium multiflorum [34] = experiment: Herbicidal activity against Lolium multiflorum var. Gulf (Italian ryegrass) seedlings assessed as shoot length rate at 0.5 uM after 48 hr relative to control; assay type: functional, organism-based; in short: as §2
Lolium multiflorum [35] = experiment: Herbicidal activity against Lolium multiflorum var. Gulf (Italian ryegrass) seedlings assessed as shoot length rate at 7.5 uM after 48 hr relative to control; assay type: functional, organism-based; in short: as §2
Physalis ixocarpa = experiment: Herbicidal activity against Physalis ixocarpa assessed as inhibition of seed respiration during germination after 72 hr by polarographic analysis; assay type: functional, organism-based
Trifolium pratense [36] = experiment: Herbicidal activity against Trifolium pratense var. Kenland (red clover) assessed as inhibition of seed germination at > 18.3 uM after 48 hr; assay type: functional, organism-based
Lactuca sativa [37] = experiment: Herbicidal activity against Lactuca sativa var.Roman (lettuce) assessed as inhibition of seed germination at > 48.8 uM after 48 hr; assay type: functional, organism-based
Lolium multiflorum [38] = experiment: Herbicidal activity against Lolium multiflorum var. Gulf (Italian ryegrass) assessed as inhibition of seed respiration during germination after 72 hr by polarographic analysis; assay type: functional, organism-based
Lactuca sativa [39] = experiment: Herbicidal activity against Lactuca sativa var.Roman (lettuce) seedlings assessed as shoot length at 10 uM after 120 hr (reference value: 27 to 31 mm); assay type: functional, organism-based
Lactuca sativa [40] = experiment: Herbicidal activity against Lactuca sativa var.Roman (lettuce) seedlings assessed as seed germination rate at 10 uM after 48 hr relative to control; assay type: functional, organism-based
Lolium multiflorum [41] = experiment: Herbicidal activity against Lolium multiflorum var. Gulf (Italian ryegrass) seedlings assessed as root length rate at 5 uM after 48 hr relative to control; assay type: functional, organism-based; in short: as §2
Lolium multiflorum [42] = experiment: Herbicidal activity against Lolium multiflorum var. Gulf (Italian ryegrass) seedlings assessed as root length rate at 7.5 uM after 48 hr relative to control; assay type: functional, organism-based; in short: as §2
Lolium multiflorum [43] = experiment: Herbicidal activity against Lolium multiflorum var. Gulf (Italian ryegrass) seedlings assessed as shoot length rate at 1 uM after 48 hr relative to control; assay type: functional, organism-based; in short: as §2
Lactuca sativa [44] = experiment: Herbicidal activity against Lactuca sativa var.Roman (lettuce) seedlings assessed as shoot length at 50 uM after 120 hr (reference value: 27 to 31 mm); assay type: functional, organism-based
Lactuca sativa [45] = experiment: Herbicidal activity against Lactuca sativa var.Roman (lettuce) seedlings assessed as inhibition of seed germination at 5 uM after 48 hr; assay type: functional, organism-based
Lactuca sativa [46] = experiment: Herbicidal activity against Lactuca sativa var.Roman (lettuce) seedlings assessed as shoot length at 25 uM after 120 hr (reference value: 27 to 31 mm); assay type: functional, organism-based
Lactuca sativa [47] = experiment: Herbicidal activity against Lactuca sativa var.Roman (lettuce) seedlings assessed as growth inhibition at 5 uM after 120 hr; assay type: functional, organism-based

| Substance | Activity (Lactuca sativa [12]) | Activity (Lactuca sativa [13]) | Activity (Lolium multiflorum [14]) | Activity (Lolium multiflorum [16]) | Activity [17] | Activity (Lactuca sativa [18]) | Activity (Lolium multiflorum [19]) | Activity (Lactuca sativa [20]) | Activity (Lactuca sativa [21]) | Activity (Lactuca sativa [22]) | Activity (Lolium multiflorum [23]) | Activity (Lactuca sativa [24]) | Activity (Lolium multiflorum [25]) | inhibition (Trifolium pratense [1]) | Activity (Lactuca sativa [26]) | Activity (Lactuca sativa [27]) | Activity (Lolium multiflorum [28]) | Activity (Lolium multiflorum [29]) | Activity (Lactuca sativa [30]) | Activity (Lactuca sativa [31]) | other results |
| --- | --- | --- | --- | --- | --- | --- | --- | --- | --- | --- | --- | --- | --- | --- | --- | --- | --- | --- | --- | --- | --- |
| TRIS(2-FURYL)BISMUTH [listing 1 of 2 here] | – | – | – | – | – | – | – | – | – | – | – | – | – | – | – | – | – | – | – | – | IC50 (Trifolium pratense [1]; read-out: I50): 6.3 µM; IC50 (Phaseolus vulgaris [2]): 10 µM; IC50 (Lolium multiflorum [3]): 20 µM; mortality (Artemia salina [4]): 50.9%; mortality (Artemia salina [5]): 12.28%; IC50 (Phaseolus vulgaris [6]): 1.1 µM; mortality (Artemia salina [7]): 100%; mortality (Artemia salina [8]): 68.96%; IC50 (Lactuca sativa [9]): 16.1 µM; LC50 (Artemia salina [10]): 99 µM; IC50 (Trifolium pratense [11]): 4.6 µM |
| TRIS(2-FURYL)BISMUTH [listing 2 of 2 here] | 80% | 32 mm | 24% | 78% | Active | 95% | 79% | 70% | 7 mm | 0 mm | 86% | 0 mm | 70% | Dose-dependent effect | 0 mm | 95% | 30% | 55% | 0 mm | 24 mm | inhibition (Lactuca sativa [15]): Active; Activity [32]: Active; Activity (Lactuca sativa [33]): 35%; Activity (Lolium multiflorum [34]): 82%; Activity (Lolium multiflorum [35]): 53%; inhibition (Physalis ixocarpa): Active; inhibition (Trifolium pratense [36]): 100%; inhibition (Lactuca sativa [37]): 100%; inhibition (Lolium multiflorum [38]): inactive; Activity (Lactuca sativa [39]): 11 mm; Activity (Lactuca sativa [40]): 35%; Activity (Lolium multiflorum [41]): 66%; Activity (Lolium multiflorum [42]): 44%; Activity (Lolium multiflorum [43]): 75% |
| TRIS(2-THIENYL)BISMUTH | 85% | 36 mm | 37% | 70% | inactive | 90% | 71% | 80% | 5 mm | 0 mm | 52% | 0 mm | 88% | Dose-dependent effect | 3 mm | 90% | 30% | 75% | 2 mm | 33 mm | Activity (Lactuca sativa [44]): 5 mm; inhibition (Lactuca sativa [45]): Active; Activity (Lactuca sativa [46]): 7 mm; Activity [32]: Active; Activity (Lactuca sativa [33]): 70%; inhibition (Lactuca sativa [47]): 30%; Activity (Lolium multiflorum [34]): 84%; Activity (Lolium multiflorum [35]): 46%; inhibition (Physalis ixocarpa): Active; inhibition (Lolium multiflorum [38]): inactive; Activity (Lactuca sativa [39]): 9 mm; Activity (Lactuca sativa [40]): 60%; Activity (Lolium multiflorum [41]): 76%; Activity (Lolium multiflorum [42]): 50%; Activity (Lolium multiflorum [43]): 82% |
